Source: ChEMBL document CHEMBL1142741, “Norpiperidine imidazoazepines as a new class of potent, selective, and nonsedative H1 antihistamines” (J Med Chem, 2005)

Columns and labels:
Rattus norvegicus [1] = experiment: Effective dose for inhibition of skin reactions induced by histamine in rat by 2 hr after the subcutaneous administration; assay type: functional; conditions: sc
Method in brief: (§1)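 Male Wistar rats (200-240 g) were passively sensitized with intradermal ovalbumin-specific IgE serum; 50 h later histamine (50 µg), serotonin (0.1 µg) and Ascaris allergens (1/2 in saline) were injected intradermally at dorsal sites. Compound was given sc 2 h before challenge, with two observers' scores summed. Histamine and serotonin: inhibition score <4, blockade <3. PCA and Ascaris: score <3. ED50 by Finney's method, five animals per dose.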

Rattus norvegicus [2] = experiment: Effective dose for the inhibition of 48/80-induced lethal anaphylactic reaction was determined in rat by 2 hour after oral administration; assay type: functional
Method in brief: (§2)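 Compound or solvent was given sc 1 h or po 2 h beforehand at 10 mL/kg, dosed as base equivalents from a 0.04-10 mg/kg geometric series, five rats per dose.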

Canis familiaris [3] = experiment: Peak effective dose for inhibition of skin reactions induced by Ascaris allergens in dog by 4 hr after the oral administration; conditions: Canis lupus familiaris
Rattus norvegicus [4] = experiment: Effective dose for inhibition of skin reactions induced by serotonin in rat by 2 hr after the subcutaneous administration; assay type: functional; conditions: sc; method in brief: as §1
[5] = Solubility in water at pH 2.0; assay type: physicochemical
Method in brief: (§3)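 Excess or stated amounts of solute were shaken in closed vials of solvent for 24 h at 20 °C, following Higuchi and Connors. For clear solutions, only pH was recorded and solubility was taken as solute added per solvent volume. Turbid samples were filtered through 0.45 µm, the filtrate pH was recorded, and concentration was measured by UV absorption.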

[6] = pKa2 value was determined; assay type: physicochemical
Method in brief: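 logP was measured in octanol/pH 12 buffer; pKa was measured by the Sirius PCA 101 method.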

Cavia porcellus [7] = experiment: Effective dose for inhibition of skin reactions induced by histamine in guinea pig by 2 hr after the oral administration
Cavia porcellus [8] = experiment: Effective dose for blockade of skin reactions induced by histamine in guinea pig by 2 hr after the oral administration
[9] = Solubility in buffer (pH 4) at pH 2.9; assay type: physicochemical; method in brief: as §3
[10] = Solubility in buffer (pH 6) at pH 4.2; assay type: physicochemical; method in brief: as §3
[11] = Solubility in simulated gastric fluid at pH 1.1; assay type: physicochemical; method in brief: as §3
Rattus norvegicus [12] = experiment: Effective dose for blockade of skin reactions induced by Ascaris allergens in rat by 2 hr after the subcutaneous administration; assay type: functional; conditions: sc; method in brief: as §1
Rattus norvegicus [13] = experiment: Effective dose for the inhibition of 48/80-induced lethal anaphylactic reaction was determined in rat by 1 hour after subcutaneous administration; assay type: functional; conditions: sc; method in brief: as §2
[14] = Solubility in water mg/mL; assay type: physicochemical; method in brief: as §3
Cavia porcellus [15] = experiment: Effective dose for inhibition of skin reactions induced by substance P in guinea pig by 2 hr after the oral administration
[16] = Solubility in simulated intestinal fluid at pH 2.3; assay type: physicochemical; method in brief: as §3
[17] = Solubility in 0.1 M HCl at pH 1.0; assay type: physicochemical; method in brief: as §3
Canis familiaris [18] = experiment: Duration of action against Ascaris allergens induced cutaneous reactions was determined by oral administration at four times the peak effect dose in dog; assay type: functional, Canis lupus familiaris
Method in brief: (§4)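 Beagle dogs of both sexes, selected for sensitivity to Ascaris allergens (ACF, 1/100 in saline), injected intradermally at three chest sites. Wheal diameter and skin thickness increase were read 15 min after injection, before and 1, 4, 20 and 72 h after oral dosing. Onset and duration were estimated graphically at four times the peak-effect dose.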

Histamine H1 receptor = Histamine H1 receptor (Homo sapiens, UniProt P35367); experiment: Binding affinity for H1 histamine receptor expressed in CHO cells; assay type: cell-based
[19] = Solubility in buffer (pH 8) at pH 3.8; assay type: physicochemical; method in brief: as §3
[20] = pKa1 value was determined; assay type: physicochemical; conditions: read-out: pKa1
Canis familiaris [21] = experiment: Onset action against Ascaris allergens induced cutaneous reactions was determined by oral administration at four times the peak effect dose in dog; assay type: functional, Canis lupus familiaris; method in brief: as §4
Rattus norvegicus [22] = experiment: Effective dose for blockade of skin reactions induced by passive cutaneous anaphylaxis in rat by 2 hr after the subcutaneous administration; assay type: functional; conditions: sc; method in brief: as §1
[23] = Solubility in buffer (pH 2) at pH 1.1; assay type: physicochemical; conditions: in the assay text read “pH 1.8” for “pH 1.1”; method in brief: as §3
[24] = Solubility in 0.1 M NaOH at pH 12.6; assay type: physicochemical; method in brief: as §3
Rattus norvegicus [25] = experiment: Effective dose for blockade of skin reactions induced by histamine in rat by 2 hr after the subcutaneous administration; assay type: functional; conditions: sc; method in brief: as §1
Cavia porcellus [26] = experiment: Effective dose for inhibition of skin reactions induced by Ascaris allergens in guinea pig by 2 hr after the oral administration
[27] = Solubility in buffer (pH 10) at pH 4.3; assay type: physicochemical; method in brief: as §3
[28] = Partition coefficient (logP); assay type: physicochemical; conditions: octanol/water
Rattus norvegicus [29] = experiment: Effective dose for the inhibition of 48/80-induced lethal anaphylactic reaction was determined in rat by 2 hours after oral administration; assay type: functional; method in brief: as §2
[30] = Solubility in 0.1 M HCl at pH 2.7; assay type: physicochemical; method in brief: as §3
[31] = Solubility in simulated intestinal fluid at pH 10.1; assay type: physicochemical; method in brief: as §3
[32] = Solubility in buffer (pH 10) at pH 10.2; assay type: physicochemical; method in brief: as §3
[33] = Solubility in buffer of (pH 8) at pH 9.0; assay type: physicochemical; conditions: buffer (pH 8); method in brief: as §3
[34] = Solubility in buffer (pH 6) at pH 9.2; assay type: physicochemical; method in brief: as §3
[35] = Solubility in 0.1 M NaOH at pH 13.0; assay type: physicochemical; method in brief: as §3
[36] = Solubility in buffer (pH 4) at pH 5.4; assay type: physicochemical; method in brief: as §3
[37] = Solubility in simulated gastric fluid at pH 3.1; assay type: physicochemical; method in brief: as §3
[38] = Solubility in buffer (pH 2) at pH 4.8; assay type: physicochemical; method in brief: as §3

Sequence of Histamine H1 receptor (P35367 whole entry): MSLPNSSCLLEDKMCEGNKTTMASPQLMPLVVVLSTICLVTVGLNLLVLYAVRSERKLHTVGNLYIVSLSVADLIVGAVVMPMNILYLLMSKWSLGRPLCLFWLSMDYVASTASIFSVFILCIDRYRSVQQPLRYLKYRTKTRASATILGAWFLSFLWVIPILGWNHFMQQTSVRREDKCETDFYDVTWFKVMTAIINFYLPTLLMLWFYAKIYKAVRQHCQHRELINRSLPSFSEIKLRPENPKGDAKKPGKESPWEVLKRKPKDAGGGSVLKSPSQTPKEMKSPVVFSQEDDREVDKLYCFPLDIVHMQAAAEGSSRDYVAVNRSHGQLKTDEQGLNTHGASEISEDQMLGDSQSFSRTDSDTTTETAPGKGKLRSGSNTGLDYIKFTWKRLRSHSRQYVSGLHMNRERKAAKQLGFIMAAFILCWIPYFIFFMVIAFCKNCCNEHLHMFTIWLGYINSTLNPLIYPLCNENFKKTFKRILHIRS

Structure (SMILES)	ED50 (Rattus norvegicus [1]) [mg/kg]	ED50 (Rattus norvegicus [2]) [mg/kg]	ED50 (Canis familiaris [3]) [mg/kg]	ED50 (Rattus norvegicus [4]) [mg/kg]	ED50 (Cavia porcellus [7]) [mg/kg]	ED50 (Cavia porcellus [8]) [mg/kg]	ED50 (Rattus norvegicus [12]) [mg/kg]	ED50 (Rattus norvegicus [13]) [mg/kg]	ED50 (Cavia porcellus [15]) [mg/kg]	Time (Canis familiaris [18]) [h]	Ki (Histamine H1 receptor) [nM]	pKa [20]	Time (Canis familiaris [21]) [h]	ED50 (Rattus norvegicus [22]) [mg/kg]	ED50 (Rattus norvegicus [25]) [mg/kg]	ED50 (Cavia porcellus [26]) [mg/kg]	logP [28]	also measured
Cl.Cl.NC(=O)c1cnc2n1CCc1ccccc1C21CCNCC1 [VAPITADINE DIHYDROCHLORIDE]	0.51	1.2	0.024	> 10	0.1	0.14	2.7	0.056	1.6	21	19	9.88	<1	2.3	1.4	1.2	1.18	solubility [5]: > 20 mg/mL; pKa ([6]; read-out: pKa2): 3; solubility [9]: > 20 mg/mL; solubility [10]: > 20 mg/mL; solubility [11]: > 20 mg/mL; solubility [14]: > 20 mg/mL; solubility [16]: > 20 mg/mL; solubility [17]: > 20 mg/mL; solubility [19]: > 20 mg/mL; solubility [23]: > 20 mg/mL; solubility [24]: 3.09 mg/mL; solubility [27]: > 20 mg/mL
Cl.Cl.O=C(O)COCCN1CCN([C@H](c2ccccc2)c2ccc(Cl)cc2)CC1 [LEVOCETIRIZINE DIHYDROCHLORIDE]	0.68	1.2	0.14	> 10	0.046	0.14	3.6	–	> 2.5	30	–	–	<1	2.7	0.68	> 2.5	–	–
CCOC(=O)N1CCC(=C2c3ccc(Cl)cc3CCc3cccnc32)CC1 [LORATADINE]	0.89	0.22	0.2	6.2	0.08	0.32	2.7	0.29	2.2	33	–	–	<1	1.6	1.8	0.42	–	–
Cn1ccc2c1CCn1ccnc1C2=C1CCNCC1	0.08	–	0.038	> 0.16	0.24	0.96	0.13	0.028	1.7	35	22	9.85	<1	0.08	0.13	8.7	1.25	Pka2 [6]: 6.52; ED50 (Rattus norvegicus [29]): 0.76 mg/kg
Cn1ccc2c1C(=O)Cn1ccnc1C2=C1CCNCC1	0.55	0.34	0.018	> 10	0.02	0.08	2.9	0.037	> 2.5	13	12	–	<1	0.42	0.95	0.42	–	–
Cl.NC(=O)c1cnc2n1CCc1ccccc1C21CCNCC1	–	–	–	–	–	–	–	–	–	–	–	–	–	–	–	–	–	solubility [30]: > 20 mg/mL; solubility [31]: 1.69 mg/mL; solubility [32]: 1.65 mg/mL; solubility [33]: 12.2 mg/mL; solubility [34]: 8.04 mg/mL; solubility [35]: 0.93 mg/mL; solubility [36]: > 20 mg/mL; solubility [37]: > 20 mg/mL; solubility [38]: > 20 mg/mL
